Test results reported in ChEMBL document CHEMBL4028911, “Discovery of a Small-Molecule Bromodomain-Containing Protein 4 (BRD4) Inhibitor That Induces AMP-Activated Protein Kinase-Modulated Autophagy-Associated Cell Death in Breast Cancer” (J Med Chem, 2017).
The source made the active and inactive calls. No cut-off for these calls is given here.

Legend:
MCF7 [1] = test: Induction of autophagy in human MCF7 cells assessed as reduction in cell viability at 1.5 uM administered at 1 hr post […] addition by MTT assay; assay type: functional, cell-based
Method in brief: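 MCF-7 cells pretreated with 3-MA (1 mM) for 1 h, then given 1.5 µM. Viability read by MTT: 4 h incubation with MTT, formazan dissolved in DMSO, absorbance at 570 nm.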

MDA-MB-231 [2] = test: Antiproliferative activity against human MDA-MB-231 cells after 24 hrs by MTT assay; assay type: functional, cell-based; conditions: MDA-MB-231, 24 h
[3] = target: T1, Bromodomain-containing protein 4 (Homo sapiens, UniProt O60885); test: Inhibition of BRD4 in human MDA-MB-231 cells assessed as increase in ATG13 phosphorylation at ser318 at 3 uM up to 36 hrs by Western blot analysis; assay type: cell-based
Method in brief: (§1)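 MCF-7 (1.5 μM) or MDA-MB-231 (3 μM) cells treated for indicated times. Adherent and floating cells lysed in RIPA with 1 mM PMSF. Equal protein run on 10-15% SDS-PAGE, blotted to PVDF, blocked in milk or BSA, HRP/ECL detection. β-actin loading control.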

MCF7 [4] = test: Effect on AKT expression in human MCF7 cells at 1.5 uM measured up to 36 hrs by Western blot analysis; assay type: ADME, cell-based; conditions: mcf7, 36 h
Method in brief: (§2)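 MCF-7 (1.5 µM) or MDA-MB-231 (3 µM) cells treated for indicated times. Adherent and floating cells lysed in RIPA with 1 mM PMSF, 4°C for 1 h. Equal protein run on 10-15% SDS-PAGE, transferred to PVDF, blocked with milk or BSA, probed with primary then HRP secondary antibodies, ECL detection; β-actin as loading control.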

[5] = target: T1, Bromodomain-containing protein 4; test: Inhibition of BRD4 in human MCF7 cells assessed as induction of AMPKalpha phosphorylation at thr172 at 1.5 uM measured up to 36 hrs by Western blot analysis; assay type: cell-based; method in brief: as §1
MDA-MB-231 [6] = test: Induction of autophagy in human MDA-MB-231 cells assessed as increase in LC3-2 expression at 3 uM by Western blot analysis; assay type: functional, cell-based; conditions: TDE = time-dependent effect
Method in brief: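 MDA-MB-231 cells (DMEM, 10% FBS, 37 °C, 5% CO2) exposed to 3 μM for indicated times. Adherent and floating cells collected, lysed in RIPA with 1 mM PMSF at 4 °C for 1 h. Protein quantified by DC assay, resolved on 10-15% SDS-PAGE, blotted to PVDF, ECL detection.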

[7] = target: T1, Bromodomain-containing protein 4; test: Inhibition of BRD4 in human MCF7 cells assessed as induction of AMPKalpha phosphorylation at thr172 at 1.5 uM in presence of ATG5 siRNA by Western blot analysis; assay type: cell-based
Method in brief: (§3)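 Cells given 50 nM ATG5 or negative-control siRNA (Lipofectamine RNAiMAX) and used 48 h later, then exposed to 1.5 μM (MCF-7) or 3 μM (MDA-MB-231). p-AMPKα analysed by western blot with β-actin loading control.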

MDA-MB-231 [8] = test: Induction of autophagy in human MDA-MB-231 cells assessed as downregulation of p62/SQSTM1 expression at 3 uM measured up to 36 hrs by Western blot analysis; assay type: functional, cell-based; method in brief: as §2
MCF7 [9] = test: Induction of autophagy in human MCF7 cells assessed as LC3 lipidation at 1.5 uM in presence of ATG5 siRNA by Western blot analysis; assay type: functional, cell-based
MDA-MB-231 [10] = test: Induction of autophagy in human MDA-MB-231 cells assessed as downregulation of p62/SQSTM1 expression at 3 uM in presence of ATG5 siRNA by Western blot analysis; assay type: functional, cell-based
[11] = target: T1, Bromodomain-containing protein 4; test: Inhibition of BRD4 in human MDA-MB-231 cells assessed as induction of AMPKalpha phosphorylation at thr172 at 3 uM in presence of ATG5 siRNA by Western blot analysis; assay type: cell-based; method in brief: as §3
[12] = target: Bromodomain-containing protein 3 (Homo sapiens, UniProt Q15059); test: Inhibition of recombinant human N-terminal GST-tagged BRD3 bromodomain-1 (29 to 145 residues) expressed in Escherichia coli expression system after 120 mins by TR-FRET assay
Chain of Bromodomain-containing protein 3 (Q15059 whole entry, the tested form may be a part): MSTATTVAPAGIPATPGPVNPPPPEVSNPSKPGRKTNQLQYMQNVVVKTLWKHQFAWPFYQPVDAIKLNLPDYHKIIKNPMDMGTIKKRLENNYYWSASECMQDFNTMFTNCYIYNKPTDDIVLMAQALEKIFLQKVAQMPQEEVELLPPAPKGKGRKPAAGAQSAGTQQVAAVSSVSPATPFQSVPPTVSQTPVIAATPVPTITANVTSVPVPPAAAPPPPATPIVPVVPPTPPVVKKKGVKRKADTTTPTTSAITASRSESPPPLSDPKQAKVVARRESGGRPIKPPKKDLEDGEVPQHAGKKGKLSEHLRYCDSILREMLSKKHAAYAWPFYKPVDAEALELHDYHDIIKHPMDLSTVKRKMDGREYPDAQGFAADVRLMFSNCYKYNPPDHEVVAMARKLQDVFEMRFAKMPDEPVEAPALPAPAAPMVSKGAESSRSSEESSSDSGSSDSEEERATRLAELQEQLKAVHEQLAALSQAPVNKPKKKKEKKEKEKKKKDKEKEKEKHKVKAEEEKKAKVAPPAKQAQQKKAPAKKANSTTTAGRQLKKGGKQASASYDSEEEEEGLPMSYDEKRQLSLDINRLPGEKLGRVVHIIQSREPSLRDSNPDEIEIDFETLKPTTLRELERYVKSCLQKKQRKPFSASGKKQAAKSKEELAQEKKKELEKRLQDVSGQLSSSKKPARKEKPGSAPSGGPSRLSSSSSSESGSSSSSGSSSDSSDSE
Method in brief: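 TR-FRET bromodomain binding. Recombinant BRD domain, BET ligand and test agent in 20 μl assay buffer with 1% DMSO final. Incubated 120 min at room temperature. Blank lacks BET ligand.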

Mus musculus [13] = test: Toxicity in BALB/c mouse xenografted with human MDA-MB-231 cells assessed as effect on body weight at 25 to 100 mg/kg, ig administered once a day for […] measured every 3 days; assay type: organism-based; conditions: in vivo, po
Method in brief: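 Female BALB/c nude mice (6-8 weeks, 20-22 g) with subcutaneous MCF-7 or MDA-MB-231 xenografts (5×10^6 cells). At 100 mm3, given 25, 50 or 100 mg/kg intragastrically once daily, or vehicle, for 24 or 27 days. Body weight recorded every 3 days. MCF-7 n=7, MDA-MB-231 n=6 per group.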

Mus musculus [14] = test: In vivo Antiproliferative activity in BALB/c mouse xenografted with human MCF7 cells assessed as increase in LC3 expression at 100 mg/kg, ig administered once a day for 24 days by hematoxylin-staining based immunohistochemistry analysis; assay type: functional, organism-based
Method in brief: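 Xenograft tumors from vehicle and 100 mg/kg groups were formalin-fixed and sectioned. Antigen retrieval by microwaving in EDTA buffer (pH 8.0) or citrate buffer (pH 6.0). […] Percentage of positive staining quantified.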

Mus musculus [15] = test: Induction of cleavage of caspase-3 in BALB/c mouse xenografted with human MCF7 cells at 100 mg/kg, ig administered once a day for 24 days by Western blot analysis; assay type: functional, organism-based
Method in brief: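 Female BALB/c nude mice (6-8 weeks) given 5×10^6 MCF-7 or MDA-MB-231 cells subcutaneously. At 100 mm3 tumours, dosed intragastrically once daily (25, 50, 100 mg/kg, or vehicle) for 24 or 27 days. Excised tumours lysed and probed by western blot for caspase-3 cleavage.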

Mus musculus [16] = test: In vivo inhibition of BRD4 expression in BALB/c mouse xenografted with human MDA-MB-231 cells at 100 mg/kg, ig administered once a day for 27 days by Western blot analysis; assay type: functional, organism-based
Method in brief: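 Tumor tissues excised from MCF-7 or MDA-MB-231 xenograft mice were lysed and analysed by western blot for BRD4, c-Myc, LC3 and cleaved caspase-3.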

[17] = target: T1, Bromodomain-containing protein 4; test: Inhibition of BRD4 interaction with p53 in human MDA-MB-231 cells at 3 uM by co-immunoprecipitation assay; assay type: cell-based
Method in brief: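 Cells lysed in RIPA buffer (40 mM Tris-HCl pH 7.5, 150 mM NaCl, 0.5% NP-40, 5% glycerol, 10 mM NaF, protease inhibitors). Lysates incubated overnight at 4 °C with BRD4 or p53 antibody plus protein A/G beads, washed 3 times, resolved on 10% SDS-PAGE and blotted for AMPKα or p53.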

MDA-MB-231 [18] = test: Induction of autophagy in human MDA-MB-231 cells assessed as assessed as cytoplasmic vacuolization; assay type: functional, cell-based

Cc1cc(-c2nc3sc4c(c3c(=O)[nH]2)CCN(C)C4)cc(C)c1O
Activity (MCF7 [1]): inactive
IC50 (MDA-MB-231 [2]): 3.27 µM
inhibition [3]: Active
Activity (MCF7 [4]): Non-Toxic
inhibition [5]: Active
Activity (MDA-MB-231 [6]): Tde
inhibition [7]: Active
Activity (MDA-MB-231 [8]): Active
Activity (MCF7 [9]): inactive
Activity (MDA-MB-231 [10]): inactive
inhibition [11]: Active
IC50 [12]: > 100 µM
Activity (Mus musculus [13]): Non-Toxic
Activity (Mus musculus [14]): Active
Activity (Mus musculus [15]): Active
Activity (Mus musculus [16]): Active
inhibition [17]: inactive
Activity (MDA-MB-231 [18]): Active
